Tests used:
[1] = folding enthalpy; higher = less favourable; fluorescence melt of hairpins on a sequencing array, two-state fit; conditions: sodium 0.088 M
Procedure, shortened: (§1)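 To match UV melts, fitted temperatures were raised by 9.35 °C. These fits were bootstrapped two-state models that gave melting temperature and folding enthalpy, combined by inverse variance over four replicates. The input was normalised Cy3 fluorescence of library hairpins with annealed Cy3 and quencher oligos on a sequenced MiSeq flow cell, imaged in 50 mM Na-HEPES pH 8.0, 25 mM NaCl in 2.5 °C steps up to 60 °C.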

[2] = melting temperature; fluorescence melt of hairpins on a sequencing array, two-state fit, raised by 9.35 °C to match UV melts; conditions: sodium 0.088 M
Procedure, shortened: as §1

| Sequence | folding enthalpy [1] | Tm [2] |
| --- | --- | --- |
| GATCAGGGATCTGATC ((((((....)))))) | -29.1 kcal/mol | 57.1 °C |
| GGGCGTGGAAACACGCTC (.(((((....))))).) | -14.5 kcal/mol | 62.4 °C |
| GATCTGATCACAGATC ((((((....)))))) | -36.8 kcal/mol | 50.4 °C |
| GGTCAGCGAAAGCTACC (((.(((....)))))) | -16.7 kcal/mol | 47.5 °C |
| GCCGCCGAAAGGCAGGGC ((((((....)))..))) | -20.3 kcal/mol | 66.8 °C |
| GGTAACGAAAGTTTTACC ((((((....)))..))) | -9.8 kcal/mol | 29.7 °C |
| GCTTGGCGAAAGCACAGC (((..((....))..))) | -18.2 kcal/mol | 42.2 °C |
| GCGACGCGAAAGCGCGGC ((..(((....)))..)) | -13.1 kcal/mol | 55.7 °C |
| CGAGCACGGAAACGTTCG (((..(((....)))))) | -13.5 kcal/mol | 36.7 °C |
| GGTTAGGCGAAAGCCACC (((..(((....)))))) | -12.5 kcal/mol | 42.9 °C |
| GCATTGCGAAAGCTAAGC ((.(.((....)).).)) | -14.8 kcal/mol | 43.7 °C |
| GGCGTAGCGAAAGCTGCC (((..(((....)))))) | -21.9 kcal/mol | 55.3 °C |
| GCATAAGGAAACTTGTGC (((.(((....))).))) | -25.8 kcal/mol | 45.1 °C |
| GCATTCGAAAGAAGTGC ((((((....))).))) | -23.2 kcal/mol | 40.2 °C |
| GCTGAGAAATCAGC (((((....))))) | -28.4 kcal/mol | 53.2 °C |
| GTAACGCGAAAGCGTAC (((.(((....)))))) | -10.6 kcal/mol | 49 °C |
| GATCGGGTCCCCGATC ((((((....)))))) | -40.4 kcal/mol | 61.3 °C |
| GATCCAGGATTGGATC ((((((....)))))) | -39.9 kcal/mol | 55.1 °C |
| GCGTAATCACGC ((((....)))) | -21.9 kcal/mol | 52.7 °C |
| GCGGACTTCCGC ((((....)))) | -23.2 kcal/mol | 57.4 °C |
| GTTTGCGAAAGCACAAAC ((((((....)))..))) | -12.3 kcal/mol | 31.6 °C |
| GATCAGTCCGCTGATC ((((((....)))))) | -53.2 kcal/mol | 53.1 °C |
| GCAAAGCGAAAGCGTCGC ((.(.((....)).).)) | -23.7 kcal/mol | 60.2 °C |

| Sequence | folding enthalpy [1] | Tm [2] |
| --- | --- | --- |
| GGTTGGGGAAACCTAACC ((((.((....)).)))) | -32.4 kcal/mol | 48 °C |
| GATCCATGAATGGATC ((((((....)))))) | -45.1 kcal/mol | 53.3 °C |
| GAAGCCCGAAAGGGTTTC (((.(((....))).))) | -34.4 kcal/mol | 56.2 °C |
| GCGACCGAAAGGTGACGC ((((((....)))..))) | -26.7 kcal/mol | 52 °C |
| GAGACCGAAAGGTGCCTC ((((((....)))..))) | -12.7 kcal/mol | 31.1 °C |
| GATCCGCCGTCGGATC ((((((....)))))) | -40.7 kcal/mol | 56.9 °C |
| GCAAAGCGAAAGCGGTGC (((..((....))..))) | -19.8 kcal/mol | 61.7 °C |
| GCCAATCGAAAGATGGGC (((.(((....))).))) | -39.5 kcal/mol | 55.1 °C |
| GCAGAGACGAAAGTCTGC (((..(((....)))))) | -19.6 kcal/mol | 51.7 °C |
| GTCCCTGGAAACAGGGGC (.(((((....))))).) | -27.5 kcal/mol | 57.4 °C |
| GCCCGCGAAAGCGTTGGC ((((((....)))..))) | -23.2 kcal/mol | 56.2 °C |
| GCTGCCGAAAGGCCTAGC ((((((....)))..))) | -14.2 kcal/mol | 41 °C |
| GATCACTACGGTGATC ((((((....)))))) | -37.9 kcal/mol | 58.7 °C |
| GCAGCCGGAAACGACTGC ((((.((....)).)))) | -43.5 kcal/mol | 56.6 °C |
| GGTTGCTCGAAAGAGACC (((..(((....)))))) | -13.4 kcal/mol | 29.6 °C |
| GCTATGGGAAACCACAGC (((.(((....))).))) | -23.7 kcal/mol | 38.6 °C |
| GCACCGCGAAAGCCGTGC ((((.((....)).)))) | -31.1 kcal/mol | 62.2 °C |
| CGTTCGGAAACGAATACG ((((((....)))..))) | -19.2 kcal/mol | 36.7 °C |
| GTTGTCGAAAGACCGAAC ((((((....)))..))) | -11.3 kcal/mol | 28.8 °C |
| GGGTCAGGAAACCAACCC ((((..(....)..)))) | -15.7 kcal/mol | 33 °C |
| GATCGTAGTAACGATC ((((((....)))))) | -41.5 kcal/mol | 55.7 °C |
| GCCAGTGGAAACATTGGC ((((.((....)).)))) | -37 kcal/mol | 50.8 °C |
| GTATCTCCGAAAGGATAC (((..(((....)))))) | -19.6 kcal/mol | 30.7 °C |

| Sequence | folding enthalpy [1] | Tm [2] |
| --- | --- | --- |
| GCGACTGATCGC ((((....)))) | -21.9 kcal/mol | 46.8 °C |
| GGACGAGAAATCGTCC ((((((....)))))) | -47 kcal/mol | 60.2 °C |
| GAGGGCACGAAAGTGCTC (((..(((....)))))) | -7.41 kcal/mol | 44 °C |
| GGCCTCGAAAGAGGAGCC ((((((....)))..))) | -14.5 kcal/mol | 47.2 °C |
| GTTGTTCCGAAAGGAAAC (((..(((....)))))) | -20.5 kcal/mol | 49.1 °C |
| GTACCCCCGAAAGGGTAC (((..(((....)))))) | -25.7 kcal/mol | 52.3 °C |
| GTATTTCGAAAGAATTAC (((.(((....))).))) | -28.3 kcal/mol | 33.3 °C |
| GGACCCACGAAAGTGTCC (((..(((....)))))) | -14.4 kcal/mol | 36.4 °C |
| GCTTTCGAAAGAAAGC ((((((....)))))) | -42.3 kcal/mol | 65.1 °C |
| GCATCTGGAAACAGATGC (((((((....))))))) | -47.9 kcal/mol | 67.3 °C |
| GATCCGTACGCGGATC ((((((....)))))) | -39.5 kcal/mol | 63.5 °C |
| GCCGCCGAAAGGCCAGGC ((((((....)))..))) | -20.4 kcal/mol | 56.1 °C |
| CGTTGCCGGAAACGGACG (((..(((....)))))) | -13.3 kcal/mol | 44.3 °C |
| GATCCGAGTGCGGATC ((((((....)))))) | -40.6 kcal/mol | 59.1 °C |
| GATCCCCACCGGGATC ((((((....)))))) | -34.7 kcal/mol | 57.3 °C |
| GGTTGACGAAAGTCCACC (((.(((....))).))) | -32 kcal/mol | 50.5 °C |
| GTCAGCGGAAACACTGAC (((((.(....).))))) | -40.7 kcal/mol | 47.2 °C |
| GATCGAATCCTCGATC ((((((....)))))) | -41.1 kcal/mol | 50.6 °C |
| GATCAATGTGTTGATC ((((((....)))))) | -35 kcal/mol | 50.4 °C |
| GGTCCTGGAAACAAGACC ((((.((....)).)))) | -32.1 kcal/mol | 36.2 °C |
| GGTCGACGAAAGTCTACC (((.(((....))).))) | -34.7 kcal/mol | 49.8 °C |
| GAAAGGGGAAACCCTCTC ((.((((....)))).)) | -17.3 kcal/mol | 26.8 °C |
| GATCGCGTGTGCGATC ((((((....)))))) | -29.3 kcal/mol | 68.5 °C |

Source: the array DNA melting data of Ke et al. (doi:10.1101/2024.01.08.574731)
